Measured values reported in ChEMBL document CHEMBL1772948, “Chemistry and biology of macrolide antiparasitic agents” (J Med Chem, 2011).
In brackets after ≈: the same amount, converted by molar mass. Activity calls are given as the source filed them. The rule behind the calls is not given here.

Assays:
HFF = test: Cytotoxicity against HFF after 48 hrs by MTS assay; type: cell-based; conditions: human
Method in brief: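 Low-passage HFF seeded in 96-well plates and incubated 24h at 37 °C, then exposed to varying macrolide concentrations for 2 days; medium replaced with fresh medium plus MTS, 4h at 37 °C, absorbance 490 nm; CC50 = dose reducing viability by 50%.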

Toxoplasma gondii [1] = test: Antiparasitic activity against Toxoplasma gondii 2F-1 expressing yellow fluorescent protein infected in HFF after 4 days; type: functional, organism-based; conditions: 2F-1, 96 h
Bacillus subtilis = test: Antibacterial activity against Bacillus subtilis; type: functional
Toxoplasma gondii [2] = test: Antiparasitic activity against green fluorescent protein expressing […] deficient Toxoplasma gondii RH infected in HFF assessed as decrease in density of parasitophorous vacuoles at 10 uM treated immediately after infection measured after 24 hrs by microscopic analysis; type: functional, organism-based
Method in brief: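 GFP T. gondii RHΔhxgprt in HFF, compound (10 μM) added either with the inoculum ("0h") or after 6 h pre-infection and washing ("6h"); vacuoles per microscope field scored at 24 h, at least 20 random fields from each of three experiments.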

Toxoplasma gondii [3] = test: Antiparasitic activity against yellow fluorescent protein expressing Toxoplasma gondii 2F-1 infected in HFF treated immediately after infection measured after 48 hrs; type: functional, organism-based; conditions: 2F-1, 48 h
Toxoplasma gondii [4] = test: Antiparasitic activity against yellow fluorescent protein expressing Toxoplasma gondii 2F-1 infected in HFF treated 6 hrs after infection measured after 48 hrs; type: functional, organism-based
Toxoplasma gondii [5] = test: Antiparasitic activity against yellow fluorescent protein expressing Toxoplasma gondii 2F-1 treated 6 hrs after infection for 42 hrs followed by reinoculated into fresh HFF monolayers measured after 48 hrs; type: functional, organism-based
Method in brief: (§1)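 Two-cycle protocol in HFF at 37 °C, 5% CO2, DMEM with 10% FBS. "0h": compound added with parasites, 48 h. "6h": parasites pre-incubated 6 h, uninvaded parasites removed, fresh medium with compound added, 42 h. Released tachyzoites were then harvested, purified and inoculated into fresh HFF without compound for the 2nd cycle. At least triplicate.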

Toxoplasma gondii [6] = test: Antiparasitic activity against yellow fluorescent protein expressing Toxoplasma gondii 2F-1 treated immediately after infection for 48 hrs followed by reinoculated into fresh HFF monolayers measured after 48 hrs; type: functional, organism-based; conditions: 2F-1, 48 h; method in brief: as §1

| SMILES | MIC (Bacillus subtilis) | CC50 (HFF) | IC50 (Toxoplasma gondii [1]) | Activity (Toxoplasma gondii [2]) | IC50 (Toxoplasma gondii [3]) | IC50 (Toxoplasma gondii [4]) | IC50 (Toxoplasma gondii [5]) | IC50 (Toxoplasma gondii [6]) |
| --- | --- | --- | --- | --- | --- | --- | --- | --- |
| CC[C@H]1OC(=O)[C@H](C)[C@@H](O[C@H]2C[C@@](C)(OC)[C@@H](O)[C@H](C)O2)[C@H](C)[C@@H](O[C@@H]2O[C@H](C)C[C@H](N(C)C)[C@H]2O)[C@](C)(O)C[C@@H](C)CN[C@H](C)[C@@H](O)[C@]1(C)O | 1.2 µM (≈ 0.882 µg/mL) | 386 µM | 65 µM |  |  |  |  |  |
| C=CCN1C[C@H](C)C[C@@](C)(OC)[C@H](O[C@@H]2O[C@H](C)C[C@H](N(C)C)[C@H]2O)[C@@H](C)[C@H](O[C@H]2C[C@@](C)(OC)[C@@H](O)[C@H](C)O2)[C@@H](C)C(=O)O[C@H](CC)[C@@](C)(O)[C@H](O)[C@H]1C | 0.8 µM (≈ 0.631 µg/mL) | 84 µM | 13 µM |  |  |  |  |  |
| C=CCO[C@]1(C)C[C@@H](C)CN(C(=O)NCc2ccccc2)[C@H](C)[C@@H](O)[C@](C)(O)[C@@H](CC)OC(=O)[C@H](C)[C@@H](O[C@H]2C[C@@](C)(OC)[C@@H](O)[C@H](C)O2)[C@H](C)[C@H]1O[C@@H]1O[C@H](C)C[C@H](N(C)C)[C@H]1O | 1.5 µM (≈ 1.36 µg/mL) | 28 µM | 6 µM |  |  |  |  |  |
| CC[C@H]1OC(=O)[C@H](C)[C@@H](O[C@H]2C[C@@](C)(OC)[C@@H](O)[C@H](C)O2)[C@H](C)[C@@H](O[C@@H]2O[C@H](C)C[C@H](N(C)C)[C@H]2O)[C@](C)(O)C[C@@H](C)CN(Cc2ccc(C)cc2)[C@H](C)[C@@H](O)[C@]1(C)O | 0.3 µM (≈ 0.252 µg/mL) | 38 µM |  | Active | 5 µM | 9 µM | 0.7 µM | 0.6 µM |
| C=CCO[C@]1(C)C[C@@H](C)CN(Cc2ccccc2)[C@H](C)[C@@H](O)[C@](C)(O)[C@@H](CC)OC(=O)[C@H](C)[C@@H](O[C@H]2C[C@@](C)(OC)[C@@H](O)[C@H](C)O2)[C@H](C)[C@H]1O[C@@H]1O[C@H](C)C[C@H](N(C)C)[C@H]1O | 6 µM (≈ 5.19 µg/mL) | 14 µM | 5 µM |  | 7 µM | > 10 µM | > 10 µM | 10 µM |
| CCCO/N=C1\[C@H](C)C[C@@](C)(O)[C@H](O[C@@H]2O[C@H](C)C[C@H](N(C)C)[C@H]2O)[C@@H](C)[C@H](O[C@H]2C[C@@](C)(OC)[C@@H](O)[C@H](C)O2)[C@@H](C)C(=O)O[C@H](CC)[C@@](C)(O)[C@H](O)[C@H]1C | 0.04 µM (≈ 0.0316 µg/mL) | 7 µM | 1.6 µM |  |  |  |  |  |
| CCNC(=O)N1C[C@H](C)C[C@@](C)(O)[C@H](O[C@@H]2O[C@H](C)C[C@H](N(C)C)[C@H]2O)[C@@H](C)[C@H](O[C@H]2C[C@@](C)(OC)[C@@H](O)[C@H](C)O2)[C@@H](C)C(=O)O[C@H](CC)[C@@](C)(O)[C@H](O)[C@H]1C | 10 µM (≈ 8.06 µg/mL) | 480 µM | 85 µM |  |  |  |  |  |
| CC[C@H]1OC(=O)[C@H](C)[C@@H](O[C@H]2C[C@@](C)(OC)[C@@H](O)[C@H](C)O2)[C@H](C)[C@@H](O[C@@H]2O[C@H](C)C[C@H](N(C)C)[C@H]2O)[C@](C)(OC)C[C@@H](C)CN(Cc2ccccc2)[C@H](C)[C@@H](O)[C@]1(C)O | 0.3 µM (≈ 0.252 µg/mL) | 13 µM | 2 µM |  | 7 µM | 10 µM | 4 µM | 5 µM |
| CC[C@H]1OC(=O)[C@H](C)[C@@H](O[C@H]2C[C@@](C)(OC)[C@@H](O)[C@H](C)O2)[C@H](C)[C@@H](O[C@@H]2O[C@H](C)C[C@H](N(C)C)[C@H]2O)[C@](C)(OC)C[C@@H](C)CN[C@H](C)[C@@H](O)[C@]1(C)O | 2.5 µM (≈ 1.87 µg/mL) | 460 µM | 106 µM |  |  |  |  |  |
| CC[C@H]1OC(=O)[C@H](C)[C@@H](O[C@H]2C[C@@](C)(OC)[C@@H](O)[C@H](C)O2)[C@H](C)[C@@H](O[C@@H]2O[C@H](C)C[C@H](N(C)C)[C@H]2O)[C@](C)(O)C[C@@H](C)/C(=N\OC)[C@H](C)[C@@H](O)[C@]1(C)O | 0.04 µM (≈ 0.0305 µg/mL) | 22 µM | 14 µM |  |  |  |  |  |
| C=CCO[C@]1(C)C[C@@H](C)CN(C(=O)NCC)[C@H](C)[C@@H](O)[C@](C)(O)[C@@H](CC)OC(=O)[C@H](C)[C@@H](O[C@H]2C[C@@](C)(OC)[C@@H](O)[C@H](C)O2)[C@H](C)[C@H]1O[C@@H]1O[C@H](C)C[C@H](N(C)C)[C@H]1O | 5 µM (≈ 4.23 µg/mL) | 90 µM | 33 µM |  |  |  |  |  |
| CC[C@H]1OC(=O)[C@H](C)[C@@H](O[C@H]2C[C@@](C)(OC)[C@@H](O)[C@H](C)O2)[C@H](C)[C@@H](O[C@@H]2O[C@H](C)C[C@H](N(C)C)[C@H]2O)[C@](C)(O)C[C@@H](C)C(=O)[C@H](C)[C@@H](O)[C@]1(C)O [ERYTHROMYCIN] | 0.04 µM (≈ 0.0294 µg/mL) | 475 µM | 93 µM |  |  |  |  |  |
| CCCN1C[C@H](C)C[C@@](C)(OC)[C@H](O[C@@H]2O[C@H](C)C[C@H](N(C)C)[C@H]2O)[C@@H](C)[C@H](O[C@H]2C[C@@](C)(OC)[C@@H](O)[C@H](C)O2)[C@@H](C)C(=O)O[C@H](CC)[C@@](C)(O)[C@H](O)[C@H]1C | 1.2 µM (≈ 0.949 µg/mL) | 106 µM | 20 µM |  |  |  |  |  |

Further lines, with some results ahead:

| MIC (Bacillus subtilis) | SMILES | CC50 (HFF) | IC50 (Toxoplasma gondii [1]) | Activity (Toxoplasma gondii [2]) | IC50 (Toxoplasma gondii [3]) | IC50 (Toxoplasma gondii [4]) | IC50 (Toxoplasma gondii [5]) | IC50 (Toxoplasma gondii [6]) |
| --- | --- | --- | --- | --- | --- | --- | --- | --- |
| 0.04 µM (≈ 0.0316 µg/mL) | C=CCO/N=C1\[C@H](C)C[C@@](C)(O)[C@H](O[C@@H]2O[C@H](C)C[C@H](N(C)C)[C@H]2O)[C@@H](C)[C@H](O[C@H]2C[C@@](C)(OC)[C@@H](O)[C@H](C)O2)[C@@H](C)C(=O)O[C@H](CC)[C@@](C)(O)[C@H](O)[C@H]1C | 16 µM | 2.7 µM |  |  |  |  |  |
| 10 µM (≈ 8.2 µg/mL) | CCNC(=O)N1C[C@H](C)C[C@@](C)(OC)[C@H](O[C@@H]2O[C@H](C)C[C@H](N(C)C)[C@H]2O)[C@@H](C)[C@H](O[C@H]2C[C@@](C)(OC)[C@@H](O)[C@H](C)O2)[C@@H](C)C(=O)O[C@H](CC)[C@@](C)(O)[C@H](O)[C@H]1C | 409 µM | 59 µM |  |  |  |  |  |
| 0.6 µM (≈ 0.466 µg/mL) | CCCN1C[C@H](C)C[C@@](C)(O)[C@H](O[C@@H]2O[C@H](C)C[C@H](N(C)C)[C@H]2O)[C@@H](C)[C@H](O[C@H]2C[C@@](C)(OC)[C@@H](O)[C@H](C)O2)[C@@H](C)C(=O)O[C@H](CC)[C@@](C)(O)[C@H](O)[C@H]1C | 139 µM | 16 µM |  |  |  |  |  |
| 5 µM (≈ 4.08 µg/mL) | C=CCO[C@]1(C)C[C@@H](C)CN(CC=C)[C@H](C)[C@@H](O)[C@](C)(O)[C@@H](CC)OC(=O)[C@H](C)[C@@H](O[C@H]2C[C@@](C)(OC)[C@@H](O)[C@H](C)O2)[C@H](C)[C@H]1O[C@@H]1O[C@H](C)C[C@H](N(C)C)[C@H]1O | 38 µM | 12 µM |  |  |  |  |  |
| 5 µM (≈ 3.82 µg/mL) | CC[C@H]1OC(=O)[C@H](C)[C@@H](O[C@H]2C[C@@](C)(OC)[C@@H](O)[C@H](C)O2)[C@H](C)[C@@H](O[C@@H]2O[C@H](C)C[C@H](N(C)C)[C@H]2O)[C@](C)(OC)C[C@@H](C)CN(C)[C@H](C)[C@@H](O)[C@]1(C)O | 454 µM | 89 µM |  |  |  |  |  |
| 0.04 µM (≈ 0.0299 µg/mL) | CC[C@H]1OC(=O)[C@H](C)[C@@H](O[C@H]2C[C@@](C)(OC)[C@@H](O)[C@H](C)O2)[C@H](C)[C@@H](O[C@@H]2O[C@H](C)C[C@H](N(C)C)[C@H]2O)[C@](C)(OC)C[C@@H](C)C(=O)[C@H](C)[C@@H](O)[C@]1(C)O [CLARITHROMYCIN] | 260 µM | 31 µM |  |  |  |  |  |
| 10 µM (≈ 8.17 µg/mL) | C=CCO[C@]1(C)C[C@@H](C)CN(CCC)[C@H](C)[C@@H](O)[C@](C)(O)[C@@H](CC)OC(=O)[C@H](C)[C@@H](O[C@H]2C[C@@](C)(OC)[C@@H](O)[C@H](C)O2)[C@H](C)[C@H]1O[C@@H]1O[C@H](C)C[C@H](N(C)C)[C@H]1O | 42 µM | 15 µM |  |  |  |  |  |
| 0.3 µM (≈ 0.233 µg/mL) | C=CCN1C[C@H](C)C[C@@](C)(O)[C@H](O[C@@H]2O[C@H](C)C[C@H](N(C)C)[C@H]2O)[C@@H](C)[C@H](O[C@H]2C[C@@](C)(OC)[C@@H](O)[C@H](C)O2)[C@@H](C)C(=O)O[C@H](CC)[C@@](C)(O)[C@H](O)[C@H]1C | 103 µM | 13 µM |  |  |  |  |  |
| 1.5 µM (≈ 1.32 µg/mL) | CC[C@H]1OC(=O)[C@H](C)[C@@H](O[C@H]2C[C@@](C)(OC)[C@@H](O)[C@H](C)O2)[C@H](C)[C@@H](O[C@@H]2O[C@H](C)C[C@H](N(C)C)[C@H]2O)[C@](C)(OC)C[C@@H](C)CN(C(=O)NCc2ccccc2)[C@H](C)[C@@H](O)[C@]1(C)O | 62 µM | 16 µM |  |  |  |  |  |
| 1.2 µM (≈ 1.04 µg/mL) | CC[C@H]1OC(=O)[C@H](C)[C@@H](O[C@H]2C[C@@](C)(OC)[C@@H](O)[C@H](C)O2)[C@H](C)[C@@H](O[C@@H]2O[C@H](C)C[C@H](N(C)C)[C@H]2O)[C@](C)(O)C[C@@H](C)CN(C(=O)NCc2ccccc2)[C@H](C)[C@@H](O)[C@]1(C)O | 222 µM | 12 µM |  |  |  |  |  |
| 0.04 µM (≈ 0.0336 µg/mL) | CC[C@H]1OC(=O)[C@H](C)[C@@H](O[C@H]2C[C@@](C)(OC)[C@@H](O)[C@H](C)O2)[C@H](C)[C@@H](O[C@@H]2O[C@H](C)C[C@H](N(C)C)[C@H]2O)[C@](C)(O)C[C@@H](C)/C(=N\OCc2ccccc2)[C@H](C)[C@@H](O)[C@]1(C)O | 3 µM | 1.4 µM |  |  |  |  |  |
